FXIa inh 1536 = human FXIa protease inhibitors, primary screen, biochemical, 1536-well | AID 798, 2007 | 220,000 compounds, 0.14% hits | purified FXIa, Boc-Glu-Ala-Arg-AMC fluorogenic substrate | inhibition, % at 5 µM;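 active means inhibition of at least 40%; inactive means inhibition below 40%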;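 further: fluorescence of freed AMC excited at 355 nm; 0% = enzyme without compound and 100% = no enzyme blank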
Thrombin inh = human alpha-thrombin inhibitors, primary screen, counter-screen for coagulation protease inhibitor project, biochemical, 1536-well, fluorogenic AMC substrate | Boc-VPR-AMC fluorogenic substrate cleavage | inhibition, % at 5 µM | 220,000 compounds, 0.26% hits;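 active means inhibition at or above 40%; inactive means inhibition below 40%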;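 further: 0% = enzyme with no compound and 100% = wells without enzyme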
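System – human alpha-thrombin protein · Reagent – Boc-VPR-AMC substrate, 15 µM final · Compound – 5 µM single dose in 0.2% DMSO · Schedule – reaction at room temperature · Technique – AMC fluorescence at 355 nm excitation and 460 nm emission · Read-out basis – % inhibition relative to enzyme controls and enzyme-free blanks · Control set – no-compound enzyme wells and no-enzyme blanks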
KLK5 inh = human KLK5 protease inhibitors, primary screen, biochemical, 1536-well; Kallikrein-5 (Homo sapiens), Q9Y337; recombinant hK5, fluorogenic AMC substrate cleavage; inhibition, % at 5 µM; 210,000 compounds, 0.59% hits; AID 873, 2007;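 active means inhibition of 40% or more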;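 further: 0% = enzyme controls without compound and 100% = no-enzyme blanks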
FXIIa inh 1536 = human FXIIa protease inhibitors, primary screen, biochemical, 1536-well. Coagulation factor XII (Homo sapiens), P00748. purified FXIIa, Boc-QGR-AMC fluorogenic substrate, 2 h. inhibition, % at 5 µM. 220,000 compounds, 0.3% hits; in the data active means inhibition above about 40%;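 further: 0% = enzyme with no compound and 100% = blank without enzyme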
AHR activator = AHR activators, primary screen, cell-based, luminescence, luciferase reporter, human; AHR-responsive luciferase reporter cells; activation, % at 5 µM; 320,000 compounds, 2.5% hits; AID 2796, 2010; in the data active means activation above about 47%;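 further: 0% = vehicle wells and 100% = reference agonist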
Target sequence (P35869 whole entry, looked up): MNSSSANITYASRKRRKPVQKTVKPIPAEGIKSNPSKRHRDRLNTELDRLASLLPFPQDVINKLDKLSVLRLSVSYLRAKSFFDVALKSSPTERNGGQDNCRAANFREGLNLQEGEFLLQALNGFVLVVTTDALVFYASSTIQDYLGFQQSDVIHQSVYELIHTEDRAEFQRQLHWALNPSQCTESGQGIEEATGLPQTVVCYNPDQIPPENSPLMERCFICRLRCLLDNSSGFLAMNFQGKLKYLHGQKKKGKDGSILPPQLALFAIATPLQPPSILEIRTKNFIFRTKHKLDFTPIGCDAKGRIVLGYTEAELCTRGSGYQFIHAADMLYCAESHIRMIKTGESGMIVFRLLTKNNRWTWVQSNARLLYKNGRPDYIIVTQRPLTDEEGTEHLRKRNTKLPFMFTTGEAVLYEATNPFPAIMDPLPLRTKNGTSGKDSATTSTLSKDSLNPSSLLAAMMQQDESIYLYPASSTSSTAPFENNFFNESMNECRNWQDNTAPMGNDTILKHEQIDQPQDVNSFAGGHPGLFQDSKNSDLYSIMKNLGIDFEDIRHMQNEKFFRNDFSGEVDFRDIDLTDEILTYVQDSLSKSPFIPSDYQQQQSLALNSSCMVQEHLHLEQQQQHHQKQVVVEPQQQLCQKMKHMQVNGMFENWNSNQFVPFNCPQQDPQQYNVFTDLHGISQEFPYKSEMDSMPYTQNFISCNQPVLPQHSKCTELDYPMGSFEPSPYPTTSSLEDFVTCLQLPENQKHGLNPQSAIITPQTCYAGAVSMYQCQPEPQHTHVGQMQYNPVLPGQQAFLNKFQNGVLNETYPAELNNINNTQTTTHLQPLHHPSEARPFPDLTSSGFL
STAT3 activator = IL-6 driven STAT3 reporter potentiators, primary screen, U3A cells, luciferase, luminescence, MLSCN library; IL-6 STAT3-luciferase reporter; 100% = signal with IL-6 EC80 alone; activation (% of control), % at 5.6 µM; 190,000 compounds, 0.91% hits;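 active means activation above the screen-wide mean of compound activation plus 3 SD, cut at about 130% in these data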;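 further: 0% = background luminescence of wells with medium and substrate only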
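Assay system – human STAT1-deficient U3A cells with stable STAT3-luciferase reporter · Also added – IL-6 (33 ng/mL) · Schedule – compound 1 h, then IL-6 6 h at 37 °C · Technique – reporter luminescence signal · Evaluation – % activation versus median of IL-6-stimulated wells · Benchmarks – IL-6-only wells as 100% reference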
AHR act confirm = AHR activators, confirmation, cell-based, luminescence, luciferase reporter, human | shares compounds with AHR activator | 2,300 compounds, 87% hits | AID 2845, 2010 | activation, % at 9 µM | human cells, AHR-responsive luciferase reporter; in the data active means activation above about 49%;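 further: HepG2 hepatoma cells carrying a DRE-driven firefly luciferase reporter; 0% = vehicle wells and 100% = reference agonist wells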
PXR counter = human PXR activators, counter-screen for AHR activator project, cell-based, luciferase luminescence; activation, % at 11.6 µM; shares compounds with AHR activator; 2,300 compounds, 88% hits; cell-based PXR reporter; in the data active means activation above about 11%;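 further: human hepatoma DPX-2 cells expressing full-length human PXR; 0% = DMSO and 100% = reference agonist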
The depositor's hits bear a star; . = not tested or not shown. An excerpt weighted towards active compounds, which were near 3.5% of everything screened.

SMILES	FXIa inh 1536	Thrombin inh	KLK5 inh	FXIIa inh 1536	AHR activator	STAT3 activator	AHR act confirm	PXR counter
CCOC(=O)c1c(C)nsc1NCc1ccccc1	.	.	.	.	-1	.	.	.
CCOC(=O)c1cnn(-c2ccccn2)c1N	2	-3	-2	12	-5	94	.	.
CC(=O)Nc1cc(-c2ccc(Cl)cc2)[nH]n1	0	3	-2	4	95*	101	160*	.
CCOc1ccccc1/C=N/Nc1ccccc1[N+](=O)[O-]	5	0	6	1	14	107	.	.
C=CCn1c(=N)n(CC(=O)c2cccc([N+](=O)[O-])c2)c2ccccc21	-4	-1	-1	3	85*	103	128*	58*
CC(=O)N/C(=C/c1ccc([N+](=O)[O-])cc1)C(=O)O	4	1	.	11	6	103	.	.
COc1ccc(NC(=S)c2ccc(N(C)C)cc2)cc1	3	-1	-12	9	-4	81	.	.
NS(=O)(=O)c1ccc(N/N=C/C=C/c2ccccc2[N+](=O)[O-])cc1	.	.	.	.	82*	.	6	25*
CC(C)Oc1nc(-c2ccc(Cl)cc2)nc2ccccc12	4	2	3	9	16	.	.	.
Clc1ccc(-c2cn3cc(Br)ccc3n2)cc1Cl	-1	-3	3	-2	90*	91	137*	16*
COc1ccc(C(=O)NC2CC2)cc1OC1CCN(Cc2ccc(F)cc2Cl)CC1	.	.	.	.	8	.	.	.
O=C(CSc1nc2c([nH]c3ccccc32)c(=O)n1-c1ccccc1F)NCC1CCCO1 (stereo unspecified)	.	.	.	.	96*	.	98*	112*
O=C(CNC(=O)c1ccc(Cl)c([N+](=O)[O-])c1)OCN1C(=O)c2ccccc2C1=O	.	.	.	.	1	.	.	.
CCC(=O)c1ccc(OCc2ccccc2)c(OC)c1	-2	-8	-20	0	6	108	.	.
COc1ccc(NC(=O)c2cc3ccccc3cc2OC)cc1	.	.	.	.	96*	.	66*	12*
COc1cccc(-c2nn3c(-c4ccco4)nnc3s2)c1	.	.	.	.	-2	.	.	.
O=C(CSc1nncn1-c1ccccc1F)NC1CC1	.	.	.	.	0	.	.	.
COC(=O)/C(=C/c1ccc2c(c1)c1ccccc1n2C)NC(=O)c1ccccc1	-2	-9	-6	-4	82*	100	104*	97*
c1ccc2c(c1)CCN(c1nc3cc4c(cc3s1)OCO4)C2	-14	-6	-3	-17	103*	86	45	35*
Cc1cc(Cl)ccc1OCCCC(=O)NN	-8	-28	-4	4	11	102	.	.
Cc1noc(C)c1COc1ccc(C(=O)N2CCN(S(=O)(=O)c3cccc(F)c3)CC2)cc1	.	.	.	.	-2	.	.	.
COc1ccc(OC)c(NC(=O)COC(=O)CCCN2C(=O)c3ccccc3C2=O)c1	-3	-7	-7	-3	-2	96	.	.
O=C(Nc1cccc(Cl)c1)N1CCc2ccccc2C1	.	.	.	.	114*	.	118*	30*
COc1ccc(CCNC(=O)CC2Oc3ccc(Cl)cc3NC2=O)cc1OC (stereo unspecified)	1	-6	-26	6	98*	102	3	46*
CN(C)Cc1c(-c2ccc(Cl)cc2)nc2ccc(Cl)cn12	-5	-10	-5	3	133*	82	109*	12*
SMILES	FXIa inh 1536	Thrombin inh	KLK5 inh	FXIIa inh 1536	AHR activator	STAT3 activator	AHR act confirm	PXR counter
CCNC(=S)N1CCN(CCN2C(=O)c3cccc4cccc(c34)C2=O)CC1	5	5	17	19	-2	80	.	.
Cc1ccc(C)c(NC(=S)c2ccc3ccccc3n2)c1	1	-5	-18	1	88*	154*	104*	16*
CN(C)C(/C=C/Nc1ccc(C#N)cc1)=C(C#N)C#N	2	-1	-2	10	109*	90	102*	25*
CCC(/C=N/NC(=O)CCCCC(=O)N/N=C/C(CC)CC)CC	6	-5	-13	17	23	100	.	.
COc1ccc(C(=O)NCC(=O)N=Nc2c(O)n(Cc3ccccc3)c3ccccc23)cc1OC	1	-8	-9	11	0	105	.	.
O=C(NCCc1ccccn1)c1c(-c2ccsc2)sc2ccccc12	.	.	.	.	128*	.	92*	161*
c1ccc(OCCOc2ncnc3sccc23)cc1	8	-6	5	11	138*	99	121*	45*
Cc1cccc(-c2nnc(NC(=O)c3ccco3)s2)c1	.	.	.	.	164*	.	129*	54*
COCCn1c(SCC(=O)Nc2ccccc2OC)nc2c([nH]c3ccccc32)c1=O	.	.	.	.	85*	.	84*	179*
CCCCCCc1nc2ccccc2c(=O)n1NC(=O)c1c(O)c2cccc3c2n(c1=O)CC3	.	.	.	.	.	110	.	.
O=[N+]([O-])c1cccn2cc(-c3ccc(Br)cc3)nc12	1	0	-4	5	107*	113	214*	17*
CCc1cccc2sc(NC(=O)C3CC3)nc12	.	.	.	.	91*	.	119*	13*
CN(CC(=O)Nc1ccccc1C(F)(F)F)C(=O)CN1C(=O)C2CCCCC2C1=O (stereo unspecified)	.	.	.	.	2	.	.	.
O=C(NNC(=S)Nc1ccccc1)c1cc(Br)ccc1Cl	.	.	.	.	103*	.	91*	83*
Fc1ccc(N/N=C2/CC(c3ccccc3)Oc3ccccc32)c(F)c1 (stereo unspecified)	1	-5	-16	3	98*	109	90*	26*
COc1ccccc1-c1nnc(NC(=O)C(C)C)s1	5	3	-15	10	84*	110	123*	16*
COc1ccc(OC)c(/C=N/NC(=O)CNC(=O)c2ccc(S(=O)(=O)N3CCOCC3)cc2)c1	4	-2	-24	16	125*	87	8	5
Cc1cc(C(=O)CN2C(=O)C(=O)N(CCC3=CCCCC3)C2=O)c(C)n1C	.	.	.	.	2	.	.	.
Cc1ccc(NC(=O)c2ccc3c(c2)OCCO3)cc1	-2	0	1	14	-7	35	.	.
